Measurements: ChEMBL document CHEMBL1123379, “Cardiotonic agents. 2. Synthesis and structure-activity relationships in a new class of 6-, 7-, and 8-pyridyl-2(1H)-quinolone derivatives” (1986)

Experiments:
Cavia porcellus [1] = species: Cavia porcellus; assay: Positive inotropic effect in isolated left guinea pig atria.; type: functional; conditions: read-out: ED50 (the source's name)
Outline: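 Isolated left atria from guinea pigs of either sex (300–800 g), reserpine-pretreated (5 mg/kg ip) 24 h before death. Atria paced electrically at 2.5 Hz, 5 ms square pulses, voltage 50% above threshold; bath contained phentolamine 3.15×10^-4 mM. Isoprenaline dose-response curve run first to validate each preparation. Positive inotropy from dose-response curves; ED50 (mol·L⁻¹, dose giving 50% of maximum effect) by Ariens–Van Rossum method.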

Cavia porcellus [2] = species: Cavia porcellus; assay: Intrinsic activity calculated as the ratio of the maximum response to the compound to the maximum response to isoprenaline.; type: functional

Row | Compound | EC50 (Cavia porcellus [1]) [µM] | Intrinsic activity (Cavia porcellus [2])
1 | Oc1ccc2ccc(-c3cccnc3)cc2n1 | 8.3 | 0.67
2 | O=c1ccc2cc(-c3cccnc3)ccc2n1CCN1CCOCC1 | 22 | 0.58
3 | Oc1ccc2cc(-c3ccccn3)cc(O)c2n1 | 19 | 0.51
4 | c1cncc(-c2ccc3nc(OCCN4CCOCC4)ccc3c2)c1 | 15 | 0.23
5 | Oc1ccc2cc(-c3ccccn3)ccc2n1 | 15 | 0.67
6 | Oc1ccc2cc(-c3cccnc3)ccc2n1 | 0.52 | 0.67
7 | Nc1cc(Cl)c2nc(O)ccc2c1 | 100 | 0.54
8 | Oc1ccc2cccc(-c3cccnc3)c2n1 | 140 | 0.41
9 | Oc1ccc2cc(-c3cccnc3)cc(Cl)c2n1 | 0.28 | 0.68
10 | Oc1ccc2cc(-c3ccccn3)cc(Cl)c2n1 | 2.05 | 0.75
11 | Cn1c(=O)ccc2cc(-c3cccnc3)ccc21 | 110 | 0.33
12 | Cc1cc(C)c(-c2ccc3nc(O)ccc3c2)c(C)n1 | 1.05 | 0.38
13 | Oc1ccc2cc(-c3cccnc3)cc(O)c2n1 | 0.75 | 0.72
14 | CC(C)NCC(O)c1ccc(O)c(O)c1 (configuration not stated) [ISOPROTERENOL] | – | 1

Now from value to compound, other results behind:

Row | EC50 (Cavia porcellus [1]) [µM] | Compound | Intrinsic activity (Cavia porcellus [2])
15 | 2.55 | O=C1CCc2cc(-c3ccccn3)ccc2N1 | 0.29
16 | 5 | COc1cc(-c2ccncc2)cc2ccc(O)nc12 | 0.88
17 | 6.5 | COc1cc(-c2cccnc2)cc2ccc(O)nc12 | 0.57
18 | 6.5 | COc1cc(-c2ccncc2)cc2c1NC(=O)CC2 | 0.68
19 | 0.38 | Oc1ccc2cc(-c3ccncc3)cc(Cl)c2n1 | 0.78
20 | 14 | O=C1CCc2cc(-c3ccncc3)ccc2N1 | 0.56
21 | 1.3 | O=C1CCc2cc(-c3cccnc3)ccc2N1 | 0.67
22 | 2.5 | Oc1ccc2cc(-c3ccncc3)ccc2n1 | 0.45
23 | 16 | COc1cc(-c2cccnc2)cc2c(C)cc(O)nc12 | 0.81
24 | 9.2 | COc1cc(-c2ccccn2)cc2ccc(O)nc12 | 0.72
25 | 6.4 | COc1cc(-c2ccccn2)cc2c1NC(=O)CC2 | 0.71
26 | 34 | COc1cc(-c2cccnc2)cc2c1NC(=O)CC2 | 0.68
27 | 4.85 | COc1cc(-c2ccccn2)cc2c(C)cc(O)nc12 | 0.74
28 | 7 | COc1cc(-c2ccncc2)cc2c(C)cc(O)nc12 | 0.5
29 | 14 | Cc1[nH]c(=O)c(C#N)cc1-c1ccncc1 [MILRINONE] | 0.67
